According to the EternaBench riboswitch data:

Tested on: MS2 coat protein
Assay: apparent Kd, MS2 coat protein; higher = weaker binding; RNA-MaP array; FMN 200 µM where present
In short: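 Designs were transcribed by stalled E. coli RNA polymerase on Illumina sequencing-chip clusters. They were titrated with SNAP-549-labelled MS2 coat protein from 0.7 or 1.5 nM, doubling to 3 µM, in 100 mM Tris-HCl pH 7.5, 80 mM KCl, 4 mM MgCl2, BSA, DTT, yeast tRNA and Tween-20, without and then with constant ligand. The apparent Kd is the median of filtered per-cluster fits after normalisation of green signal to red-channel RNA signal and control-cluster median Fmax.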

[1] = designed as: ON switch for flavin mononucleotide, no ligand
[2] = ligand present: flavin mononucleotide, designed as: ON switch for flavin mononucleotide
[3] = designed as: OFF switch for flavin mononucleotide, no ligand
[4] = ligand present: flavin mononucleotide, designed as: OFF switch for flavin mononucleotide

Sequence	apparent Kd [1]	apparent Kd [2]	apparent Kd [3]	apparent Kd [4]
AAUGGGCAGCAGAAGGCAUGUCUACGGACAUGAGGAUCACCCAUGUAGUGAAGCCGAAAGGCGCAUGAGGAUAUGCUGCCCUAA	131 nM	8.45 nM		
GCUUGUGGGCAAGGAUAUCCUACGUUGUUCUGGUUCGUGUCUGUCACAUGAGGAUCACCCAUGUGGGAGAAGGUGCAUUUGGUG			19.7 nM	17.1 nM
GAGUGACAUGAGGAUCACCCAUGUAAGGAUAUACGGUUGGUAGAGAGAGGGCUAAAGGGUAGAAGGUACGAAGG			76.7 nM	48.7 nM
AAAGACAUGGUGCAGGAUAUAUUAAUAGUCACAUGAGGAUCACCCAUGUUCAGAUAUCUGAACGAGUAGAAGGGCGAUGAAAAAA	602 nM	589 nM		
GGAGCCGGCACCGAGGAUAUUCAUAUUAAAACAUGAGGAUCACCCAUGUAGGCCAGAAGGCCUUGGGAGAAGGCGGAUCGGCUCG	611 nM	38.4 nM		
ACAUGAGGAUCACCCAUGUAGAAUGAAGAAGGUAGAUACUUGUGACUCACCCAUGUACAUAGGACUAAGGAUAUUCUAAUAAUU	26.3 nM	13 nM		
UACAUCAAUGAAGGAUAUCUAUAUCCAACAUGAGGAUCACCCAUGUUGAGGAUCACCCAUGUAAAGGAGAAGGUUAAUAUAACU	37.7 nM	29.7 nM		
UGCGUGGUCACAGGAUAUGCAAGAUAAACUUUAGCAGAAGGGUGAUCAAUCAGCUCAAUACCACAUGAGGAUCACCCAUGUCUA	53.4 nM	258 nM		
AAUAUGUUGCAGAAGGUUAUUUUUAUAACGUGCCACUUGACAUGAGGAUCACCCAUGUAAUUGAUGAAGGAUAUGCAAUAUAUU			6.46 nM	6.34 nM
AGGUAAGAGUUAAUUGUGACGGUGAGAAGGCAAUAGGUUGUGAUUAACAUGAGGAUCACCCAUGUUGAGGAUAUCACCACCUAC			14.3 nM	80.8 nM
UUUUUAUUUGUAGGAUAUGGAGACAUGAGGAUCACCCAUGUAUGAUAAGCUAAAUUAUGCUGUGGCCAGAAGGAUAUUAUUUUU	43.9 nM	49.7 nM		
UGGCCUUUAGGAUAUCGGGUCUUUAACAUGAGGAUCACCCAUGUGGCACUCUCUUGAGAACGAGAAGGAAAACCCG			23.2 nM	23.7 nM
UGAGCCUCGUGAGGAUAUACAUGAGGAUCACCCAUGUAAUAGGAUGAACGGUGGAAACACCGAAUGUAGAAGGCACGAGGCUCA			82.2 nM	869 nM
CCAGGCUGUGUGAGGAUAUGCUGGUCCUUGGAUCAGCAGAAGGCACAUGAGGAUCACCCAUGUGAAGAGCUUGG			16.4 nM	65 nM
AACAAUCUAUCUGAGGAUAUCAUGAAAAAAACAUGAGGAUCACCCAUGUGCAGGAAAACUGCAUAUGAGAAGGCAGAUAGAUUGA	702 nM	27 nM		
CAUAAGUCAGAGAAGGCGUACAUGCCCAGACUGUGACGGAUGACGACAUGAGGAUCACCCAUGUACGAGGAUAUCUGAGCAAUC			22.9 nM	168 nM
GAAUAAUUGAUCCAAUAUAACAACAUGAGGAUCACCCAUGUGCAGGAUAUCGUGUGUGUUAUAUACGAGAAGGGCAAGAACUGU			729 nM	594 nM
UCGAUGCGAGGAUAUACUAAGGCAACUACUGCAGCUCAAAAACAUGAGGAUCACCCAUGUAGAAGGCGCAUAUA			16 nM	15.4 nM
CUUUUGUGAGGAUAUUCGUAGUAGGGUCAUGGCACUAUUAUGGAGAAGGCACAUGAGGAUCACCCAUGUACCUU			16.6 nM	29.3 nM
GAGCGCUGUCGAGAGGAUAUGCGGUGAUGGACAUGAGGAUCACCCAUGUUAGCGAUAGCAUUACGGUAGAAGGCUCUACAGCUGC	33.4 nM	15.4 nM		
ACAUACAUUCGAGGAUAUCGGUGAUUAAUUUUACGAGAAGGCGAUUUAAGAUAUAAUAUUUUAGACAUGAGGAUCACCCAUGUA	25.3 nM	23.1 nM		
CUGGUCUAUGUAGGAUAUGGUGUAUAUGUAUUACCAGAAGGACAUGAGGAUCACCCAUGUGUCGUGGUAUGAGUAGGUGAUGUU			47.2 nM	146 nM
CGUCUGGAUCAAGGAUAUGUCAAGACGCUCCGCGUACACAUGAGGAUCACCCAUGUCAACAAAUGACAGAAGGUGAUAAUGGCC	80.3 nM	444 nM		
CAUGCGGGCGGGUUUUUGAUACAUGAGGAUCACCCAUGUCUUGAGGAUAUCUUUGCAACACGCCAAGAGAAGGCAAGGCGUUUC			33.6 nM	107 nM
UAUAUAUAGUAAGGAUAUGUAUAUAUUUAAUAAACAGAAGGUACUGACAUGAGGAUCACCCAUGUUUUAGUGUGGGCAUGUAGA			74.1 nM	110 nM
AAGAAACAUGAGGAUCACCCAUGUAGAAAUAUGGGAGGAUAUACGAGGACGAAAGUCAAAGUAGAAGGCCUAAGAA	56.9 nM	27.4 nM		
GUAUCAUACCAAGGAUAUUUAGGACUUUGAUAGACAUGAGGAUCACCCAUGUGGCGUUAGUCACGGGAGAAGGUGGUAUGAUAC	57.4 nM	18.4 nM		
UUACUCAUGUAAGGAUAUGCAGCCGAUACGGCUGCAGAAGGUACUAAAAUACAUGAGGAUCACCCAUGUCUUUUUAAUUUAGAC	140 nM	73.7 nM		
